Assay results: ChEMBL document CHEMBL3102749, “Antiprotozoal activity of dicationic 3,5-diphenylisoxazoles, their prodrugs and aza-analogues” (Bioorg Med Chem, 2014)
pIC50: −log10 of the molar value. Calls of active or inactive are those of the source. The rule behind the calls is not given here.

Columns and labels:
[1] = test system: Trypanosoma brucei rhodesiense; test: Trypanocidal activity against bloodstream form of Trypanosoma brucei rhodesiense STIB900 infected in NMRI mouse assessed as decrease in parasitemia at 5 mg/kg, ip qd administered for 4 days measured once per week until 60 days by microscopic analysis; assay type: functional, organism-based; set-up: dose 5 mg/kg
In short: (§1)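 Mice infected with T. b. rhodesiense STIB900 received one dose daily for 4 consecutive days, 4 mice per group. Diamidines were given intraperitoneally and prodrugs orally. The primary endpoint was cures per group: a mouse counted as cured if it survived 60 days post-infection without parasitemia relapse.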

[2] = test system: Trypanosoma brucei rhodesiense; test: Trypanocidal activity against bloodstream form of Trypanosoma brucei rhodesiense STIB900 infected in NMRI mouse assessed as mean parasitemia relapse day at 5 mg/kg, ip qd administered for 4 days; assay type: functional; settings: route intraperitoneal
In short: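 Mice infected with STIB900 received 4 consecutive daily intraperitoneal doses, 4 mice per group. The secondary endpoint was mean relapse day post-infection, which separates weaker compounds; mice surviving 60 days without parasitemia relapse were scored as cured.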

[3] = test system: Trypanosoma brucei rhodesiense; test: Trypanocidal activity against bloodstream form of Trypanosoma brucei rhodesiense STIB900 infected in NMRI mouse assessed as mean survival days at 5 mg/kg, ip qd administered for 4 days; assay type: functional
In short: (§2)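 Mice infected with T. b. rhodesiense STIB900 (acute model) dosed once daily for 4 consecutive days, ip (diamidines) or oral (prodrugs). Cure means survival to 60 days post infection without parasitemia relapse. Mean survival days post infection are averaged over all mice, with cured mice counted as >60 days.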

[4] = Selectivity index, ratio of IC50 for rat L6 cells to IC50 for chloroquine/pyrimethamine-resistant Plasmodium falciparum K1 infected in human red blood cells; assay type: toxicity, cell-based; settings: read-out: Ratio IC50
In short: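 Ratio of IC50 in L6 rat myoblast cytotoxicity assay to IC50 against P. falciparum K1; each IC50 is the mean of two independent assays.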

L6 = test: Cytotoxicity against rat L6 cells assessed as cell viability after 70 hrs by Alamar blue assay; assay type: cell-based; settings: L6, 70 h
[5] = Selectivity index, ratio of IC50 for rat L6 cells to IC50 for Trypanosoma brucei rhodesiense STIB900; assay type: toxicity, cell-based; settings: read-out: Ratio IC50
In short: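 Ratio of IC50 in L6 rat myoblast cytotoxicity assay to IC50 against T. b. rhodesiense STIB900; each IC50 is the mean of two independent assays.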

Plasmodium falciparum = test: Antiplasmodial activity against chloroquine/pyrimethamine-resistant Plasmodium falciparum K1 infected in human red blood cells assessed as [3H]-hypoxanthine incorporation incubated for 48 hrs prior to [3H]-hypoxanthine addition measured after 24 hrs by liquid scintillation counting analysis; assay type: functional, organism-based
[6] = test system: Trypanosoma brucei rhodesiense; test: Antitrypanosomal activity against Trypanosoma brucei rhodesiense STIB900 assessed as growth inhibition after 70 hrs by Alamar blue assay; assay type: functional, organism-based; settings: STIB900, 70 h
[7] = test system: Trypanosoma brucei rhodesiense; test: Trypanocidal activity against bloodstream form of Trypanosoma brucei rhodesiense STIB900 infected in NMRI mouse assessed as decrease in parasitemia at 25 mg/kg, po qd administered for 4 days measured once per week until 60 days by microscopic analysis; assay type: functional, organism-based; set-up: dose 25 mg/kg; in short: as §1
[8] = test system: Trypanosoma brucei rhodesiense; test: Trypanocidal activity against bloodstream form of Trypanosoma brucei rhodesiense STIB900 infected in NMRI mouse assessed as mean survival days at 25 mg/kg, po qd administered for 4 days; assay type: functional; in short: as §2

Compound | Activity [1] | Time [2] | MSD [3] | selectivity ratio [4] | pIC50 (L6) | selectivity ratio [5] | pIC50 (Plasmodium falciparum) | MSD ([3]; route intraperitoneal) | pIC50 [6] | Activity [7] | MSD [8]
Cl.Cl.Cl.N=C(N)c1ccc(-c2cc(-c3cc(C(=N)N)ccc3Cl)no2)cc1 | inactive | 7.75 days | inactive |  |  |  |  |  |  |  | 
Cl.N=C(N)c1cncc(-c2cc(-c3ccc(C(=N)N)nc3)no2)c1 |  | 60 days |  | 440 | 5.68 | 111 | 8.32 | >60 days | 7.72 |  | 
Cl.Cl.N=C(N)c1ccc(-c2cc(-c3cccc(C(=N)N)c3)on2)nc1 |  | 53 days |  | 17400 | 3.92 | 8900 | 8.15 | >60 days | 7.87 |  | 
Cl.Cl.N=C(N)c1ccc(-c2cc(-c3cncc(C(=N)N)c3)no2)cc1 |  | 15 days |  | 1170 | 5.36 | 270 | 8.43 |  | 7.80 |  | 
Cl.Cl.N=C(N)c1cncc(-c2cc(-c3ccc(C(=N)N)nc3)on2)c1 | inactive | 25.25 days |  | 1400 | 5.31 | 206 | 8.46 |  | 7.62 |  | 
COc1ccc(C(=N)N)cc1-c1cc(-c2cccc(C(=N)N)c2)no1.Cl.Cl |  | 22.3 days | inactive |  |  |  |  |  |  |  | 
Cl.Cl.Cl.N=C(N)c1ccc(-c2cc(-c3cc(C(=N)N)ccc3Cl)on2)cc1 | inactive | 8.75 days | inactive |  |  |  |  |  |  |  | 
Cl.Cl.N=C(N)c1ccc(-c2cc(-c3cc(C(=N)N)ccc3[N+](=O)[O-])no2)cc1 | inactive | 17 days |  |  |  |  |  | 29.75 days |  |  | 
Cl.Cl.N=C(N)c1cccc(-c2cc(-c3ccc(C(=N)N)cc3[N+](=O)[O-])no2)c1 | inactive | 13 days | inactive |  |  |  |  |  |  |  | 
COc1ccc(C(=N)N)cc1-c1cc(-c2cc(C(=N)N)ccc2OC)on1.Cl.Cl | inactive | 26 days |  |  |  |  |  | >50 days |  |  | 
Cl.Cl.N=C(N)c1ccc(-c2cc(-c3ccc(C(=N)N)nc3)no2)cc1 |  | 25.7 days |  | 6330 | 5.60 | 423 | 9.40 |  | 8.23 |  | 
COc1cc(C(=N)N)ccc1-c1cc(-c2cccc(C(=N)N)c2)no1.Cl.Cl | inactive | 18 days | inactive |  |  |  |  |  |  |  | 
Cl.Cl.N=C(N)c1ccc(-c2cc(-c3cc(C(=N)N)ccn3)no2)cc1 | inactive | 15.5 days |  | 14200 | 4.15 | 1350 | 8.30 |  | 7.28 |  | 
COc1cc(/C(N)=N/O)ccc1-c1cc(-c2cccc(/C(N)=N/O)c2)on1.Cl.Cl |  |  |  |  |  |  |  |  |  | inactive | 17.5 days
CO/N=C(\N)c1ccc(-c2cc(-c3cccc(/C(N)=N/OC)c3)on2)cc1.Cl.Cl |  |  |  |  |  |  |  |  |  | inactive | 31.25 days
COc1ccc(/C(N)=N/O)cc1-c1cc(-c2ccc(/C(N)=N/O)cc2)on1.Cl.Cl |  |  |  |  |  |  |  |  |  | inactive | 18.25 days
Cl.Cl.N=C(N)c1ccc(-c2cc(-c3ccc(C(=N)N)nc3)on2)cn1 |  | 24 days |  | 6650 | 5.61 | 398 | 9.40 |  | 8.21 |  | 
Cl.Cl.N=C(N)c1cccc(-c2cc(-c3ccc(C(=N)N)cc3[N+](=O)[O-])on2)c1 | inactive | 12.25 days | inactive |  |  |  |  |  |  |  | 
COc1cc(C(=N)N)ccc1-c1cc(-c2cccc(C(=N)N)c2)on1.Cl.Cl | inactive | 36.25 days | inactive |  |  |  |  |  |  |  | 
COc1cc(/C(N)=N/O)ccc1-c1cc(-c2ccc(/C(N)=N/O)cc2OC)on1.Cl.Cl |  |  |  |  |  |  |  |  |  | inactive | 12 days
